{"data": "Assay results from different studies", "observed": "cell growth or viability", "note": "Each line is one published result; the experiments were not run side by side."}
{"SMILES": "Cc1nc(Nc2ncc(C(=O)Nc3c(C)cccc3Cl)s2)cc(N2CC[C@H](O)C2)n1", "cell line": "REH", "test": "ATP luminescence", "setting": "10 µM, 72 h", "quantity": "inhibition", "result": "32%"}
{"SMILES": "Cc1ccc(CN2C(=O)C(=Nc3cccc(C)c3)c3ccccc32)cc1", "cell line": "L02", "test": "MTT", "setting": "48 h", "quantity": "IC50", "result": "10.3 µM"}
{"SMILES": "Cc1ncsc1-c1ccc(CNC(=O)[C@@H]2C[C@@H](O)CN2C(=O)[C@@H](NC(=O)COCCOCCOCCNC(=O)C[C@@H]2N=C(c3ccc(Cl)cc3)c3c(sc(C)c3C)-n3c(C)nnc32)C(C)(C)C)cc1", "cell line": "HCC1806", "test": "MTT", "setting": "6 days", "quantity": "IC90", "result": "0.81 µM"}
{"SMILES": "C[C@H](Oc1nccc(-c2noc3c2CCC[C@@]32CCCc3sc(N)c(C#N)c32)n1)[C@@H]1CCCN1C", "cell line": "BaF3", "setting": "72 h", "quantity": "EC50", "result": "0.042 µM"}
{"SMILES": "C[C@H](Nc1ccc2c(c1)OCCn1cc(N3C(=O)OC[C@H]3C(F)F)nc1-2)C(N)=O", "cell line": "MFM-223", "test": "ATP luminescence", "setting": "5 days", "quantity": "EC50", "result": "1.39 µM"}
{"SMILES": "O=C1Nc2ccccc2C1=Nc1ccccc1Br", "cell line": "L02", "test": "MTT", "setting": "48 h", "quantity": "IC50", "result": "31.4 µM"}
{"SMILES": "C[C@H]1CNCCN1c1nccc(-c2noc([C@@]3(C)CCCc4sc(N)c(C#N)c43)n2)n1", "cell line": "BaF3", "setting": "72 h", "quantity": "EC50", "result": "1.58 µM"}
{"SMILES": "Cc1ccc(CN2C(=O)C(=Nc3c(C(C)C)cccc3C(C)C)c3ccccc32)cc1", "cell line": "L02", "test": "MTT", "setting": "48 h", "quantity": "IC50", "result": "177 µM"}
{"SMILES": "C[C@H]1CN(C)CCN1c1nccc(-c2noc3c2CCC[C@@]32CCCc3sc(N)c(C#N)c32)n1", "cell line": "BaF3", "setting": "72 h", "quantity": "EC50", "result": "0.479 µM"}
